These results are taken from ChEMBL document CHEMBL1125292, “Synthesis of novel 2-phenyl-2H-pyrazolo[4,3-c]isoquinolin-3-ols: topological comparisons with analogues of 2-phenyl-2,5-dihydropyrazolo[4,3-c]quinolin-3(3H)-ones at benzodiazepine receptors” (J Med Chem, 1992).

By IC50 is commonly meant the concentration at which inhibition is half-maximal. Read a low IC50 as inhibition by little substance.

This assay deals with GABA-A receptor; anion channel. The assay is described as follows: Concentration to inhibit [3H]flunitrazepam binding to rat cerebral cortical membrane. A digest of the protocol:
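Rat cerebral cortex homogenized in 50 mM Tris-HCl pH 7.4, centrifuged 20000g 20 min at 4 °C, washed three times, resuspended in 50 volumes. Triplicate incubations with [3H]flunitrazepam (~1 nM final) at 4 °C for 120 min, ended by GF/B filtration and ice-cold buffer washes. Nonspecific binding defined with 10 μM unlabeled flunitrazepam.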

`[O-]c1c2c(nn1-c1ccccc1)c1ccccc1c[n+]2Cc1ccccc1` registered an IC50 of over 2000 nM.
With `[O-]c1c2c(nn1-c1ccc(Cl)cc1)c1ccccc1c[n+]2Cc1ccccc1` the figure was over 2000 nM; with `c1ccc2c(c1)cnc1c3ccccc3[nH]c21`, over 2000 nM.
With `Sc1c2ncc3ccccc3c2nn1-c1ccccc1` the figure was over 2000 nM; with `O=c1c2ncc3ccccc3c2[nH]n1-c1ccccc1`, over 2000 nM; with `[O-]c1c2c(nn1-c1ccc(F)cc1)c1ccccc1c[n+]2Cc1ccccc1`, over 2000 nM.
The same measure for `COc1ccc(-n2nc3c4ccccc4c[n+](Cc4ccccc4)c3c2[O-])cc1`: over 2000 nM; for `O=c1c2ncc3ccccc3c2[nH]n1-c1ccc(F)cc1`: over 2000 nM.
Take `Oc1c2ncc3ccccc3c2nn1-c1ccc(Cl)cc1`: the IC50 was over 2000 nM.
The same measure for `COc1ccc(-n2[nH]c3c(ncc4ccccc43)c2=O)cc1`: over 2000 nM.
For the molecule `Clc1c2ncc3ccccc3c2nn1-c1ccccc1`, the IC50 is over 2000 nM.
With `COc1ccc(-n2nc3c4ccccc4[nH]cc-3c2=O)cc1` the figure was 0.9 nM.
